Published values from different studies.
Compare with care: the assays were run in different laboratories.
CDK7 with cyclin H: Cyclin-dependent kinase 7, with cyclin H (CDK7, Homo sapiens, UniProt P50613)
CDK7: Cyclin-dependent kinase 7 (CDK7, Homo sapiens, UniProt P50613)

`CNC(=O)Oc1ccc2c(c1)[C@]1(C)CCN(C)[C@@H]1N2C` has an inhibition of -4.5% (CDK7 with cyclin H; enzyme activity; inhibitor; ADP detection; 10 µM).
For `Cc1nn(C)cc1-c1nc2c(N3CCN(Cc4ccc(Cl)cc4)CC3)c(Cl)cnc2[nH]1`, the remaining binding was 100% (CDK7; binding; competition with immobilised ligand; 1 µM).
The remaining binding of `Cn1cncc1[C@](O)(COc1ccc(C#N)cc1-c1ccc(OC(F)(F)F)cc1)c1ccc(C#N)cc1` is reported as 95% (CDK7; cell-free assay; competition with immobilised ligand; 1 µM).
The remaining binding of `Nc1ncc(-c2nc(N3CCOCC3)nc(N3CCOCC3)n2)c(C(F)F)n1` is reported as 56% (CDK7; binding; competition with immobilised ligand; 10 µM).
`Cn1cc(-c2cc(F)cc(N3CCn4c(cc5c4CCCC5)C3=O)c2CO)cc(Nc2ccc(N3CCN(C4COC4)CC3)cn2)c1=O` gave an inhibition of 4% (CDK7 with cyclin H; enzyme activity; inhibitor; 0.1 µM).
`C[C@]12CC[C@H](O)CC1=CC[C@@H]1[C@@H]2CC[C@]2(C)C(=O)CC[C@@H]12` gave an inhibition of -2% (CDK7 with cyclin H; enzyme activity; inhibitor; ADP detection; 10 µM).
With `COc1ncccc1-c1cnn2ccc(N3CCN(C(=O)OC(C)C)CC3)nc12` the remaining binding was 100% (CDK7; binding; competition with immobilised ligand; 1 µM).
`CCN1CCN(Cc2ccc(C(=O)Nc3ccc(C)c(Oc4ccc5c(c4)CC(=O)N5)c3)cc2C(F)(F)F)CC1` has a remaining binding of 84% (CDK7; binding; competition with immobilised ligand; 1 µM).
`Cn1cc(-c2cccc(N3CCc4c(sc5c4CC(C)(C)C5)C3=O)c2CO)cc(Nc2ccncn2)c1=O` gave an inhibition of -11% (CDK7 with cyclin H; enzyme activity; inhibitor; 1 µM).
`COc1cc2occc2c2oc(=O)ccc12` gave an inhibition of -29.9% (CDK7 with cyclin H; enzyme activity; inhibitor; ADP detection; 10 µM).
